{"source": "paper PMC4424388", "about": "(Mucosal Immunology, 2014)", "key": {"[1]": {"test": "In vitro reduction assay, glutathione", "type": "physicochemical", "conditions": "5 mM reduced glutathione, 100 mM sodium phosphate, 2 mM EDTA; RP-HPLC; Supplementary Figure 4"}, "[2]": {"system": "Bifidobacterium longum DSM 20219T", "test": "Antimicrobial radial diffusion assay", "type": "cell-based", "conditions": "1 μg peptide, 2 mM DTT, at least three experiments", "outline": "(§1)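 Log-phase bacteria washed and diluted to OD600 0.1. Gel: 10 mM sodium phosphate (pH 7.4 or 5.7), 0.3 mg/ml TSB powder, 1% low-EEO agarose, 0–2 mM DTT. Peptide (1 μg/μl stock in 0.01% acetic acid) pipetted into punched wells; overlay gel poured after 3 h. Inhibition-zone diameter read after up to 48 h; 2.5 mm (well/vehicle) means no activity. ≥3 experiments, mean with s.e.m.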"}, "[3]": {"system": "Lactobacillus acidophilus PZ 1138", "test": "Antimicrobial radial diffusion assay", "type": "cell-based", "conditions": "1 μg peptide, 2 mM DTT, at least three experiments", "outline": "as §1"}, "[4]": {"system": "human TRX (with rat TRX reductase, NADPH)", "test": "In vitro reduction assay, thioredoxin system", "type": "biochemical", "conditions": "TRX increased to 6 μM or incubation prolonged to 60 min; data not shown"}, "[5]": {"system": "Bifidobacterium adolescentis Ni3,29c", "test": "Antimicrobial radial diffusion assay", "type": "cell-based", "conditions": "1 μg peptide, 2 mM DTT, at least three experiments", "outline": "as §1"}, "[6]": {"test": "Chemical reduction by DTT", "type": "physicochemical", "conditions": "incubation extended to 3 h or DTT increased to 10 mM; data not shown"}, "[7]": {"system": "Bif. adolescentis Ni3,29c", "test": "Turbidity broth assay", "type": "cell-based, Bifidobacterium adolescentis", "conditions": "higher peptide concentrations; causes apparent better growth in OD600", "outline": "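Overnight Bif. adolescentis Ni3,29c was washed twice in 10 mM sodium phosphate with 1% TSB. About 5×10^5 CFU/ml were exposed to peptide at 1.25–128 μg/ml, with 2 mM DTT where indicated, for 2 h at 37 °C in an anaerobic jar. 6% TSB was then added and A600 read at 24 and 48 h; change plotted against concentration. CFU counted in parallel on Columbia blood agar. Triplicate experiments, mean with s.e.m.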"}, "[8]": {"system": "glutaredoxin", "test": "In vitro reduction assay, glutaredoxin", "type": "biochemical", "conditions": "3 μM glutaredoxin with 5 mM reduced glutathione; RP-HPLC; Supplementary Figure 4", "outline": "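Glutathione-based system: 5 mM reduced glutathione in 100 mM sodium phosphate with 2 mM EDTA, plus 3 μM active glutaredoxin or buffer only, incubated with oxidized peptide. Mixtures acidified with trifluoroacetic acid and analysed by RP-HPLC: C18 column, 15–45% acetonitrile (TFA-containing solvents) over 30 min at 25 °C and 0.8 ml/min.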"}, "[9]": {"system": "Bifidobacterium breve PZ 1343", "test": "Antimicrobial radial diffusion assay", "type": "cell-based", "conditions": "1 μg peptide, 2 mM DTT, at least three experiments", "outline": "as §1"}, "[10]": {"system": "Streptococcus salivarius ssp thermophilus DSM20617", "test": "Antimicrobial radial diffusion assay", "type": "cell-based", "conditions": "1 μg peptide, 2 mM DTT, at least three experiments", "outline": "as §1"}, "[11]": {"system": "(anaerobic) commensal gut bacteria", "test": "Antimicrobial radial diffusion assay, bacteria not given", "type": "cell-based", "conditions": "1 μg peptide, 2 mM DTT", "outline": "as §1"}, "[12]": {"system": "human TRX (with rat TRX reductase, NADPH)", "conditions": "cited from earlier work"}, "[13]": {"system": "Bif. adolescentis Ni3,29c", "test": "Transmission electron microscopy of bacteria", "type": "cell-based, Bifidobacterium adolescentis", "conditions": "TEM, 200 μg/ml peptide, 2 mM DTT, 2 h 37 °C, pH 7.4"}, "[14]": {"test": "Retention of reduced status in buffer with DTT", "type": "physicochemical", "conditions": "2 mM DTT in sodium phosphate buffer"}}, "note": "Where two headings read alike, the source gives them in different places.", "data": [{"molecule": "Human α-defensin 6 [HD-6]", "values": [{"measurement": "reduction by glutathione", "setting": "[1]", "result": "did not lead to any reduction"}, {"measurement": "antibiotic activity, especially under reducing conditions", "setting": "[2]", "result": "inhibitory activity"}, {"measurement": "antibiotic activity, especially under reducing conditions", "setting": "[3]", "result": "inhibitory activity"}, {"measurement": "reduction by the TRX system", "setting": "[4]", "result": "not sufficient to completely reduce"}, {"measurement": "antibiotic activity, especially under reducing conditions", "setting": "[5]", "result": "inhibitory activity"}, {"measurement": "extent of reduction of disulfide bridges by DTT", "setting": "[6]", "result": "remarkably enhanced HD-6 reduction, but the oxidized form of the peptide could still be detected"}, {"measurement": "aggregation in the turbidity assay", "setting": "[7]", "result": "light-scattering aggregations"}, {"measurement": "reduction by glutaredoxin", "setting": "[8]", "result": "did not lead to any reduction"}, {"measurement": "antibiotic activity, especially under reducing conditions", "setting": "[9]", "result": "inhibitory activity"}, {"measurement": "antibiotic activity, especially under reducing conditions", "setting": "[10]", "result": "inhibitory activity"}]}, {"molecule": "human β-defensin 1 (DHYNCVSSGGQCLYSACPIFTKIQGTCYRGKAKCCK; Beta-defensin 1; UniProt P60022 33-68, looked up) [hBD-1, reference compound]", "values": [{"measurement": "activity under reducing conditions against several bacteria", "setting": "[11]", "result": "increased activity"}, {"measurement": "reduction by the TRX system", "setting": "[12]", "result": "can also reduce"}]}, {"molecule": "ΔredHD-6: synthetic reduced truncated HD-6 (TCHCRRSCYSTEYSYGTCTVMGINHRFCCL; Defensin-6 reduced; UniProt Q01524 71-100, looked up, fragment)", "values": [{"measurement": "ultrastructural alterations of the bacterium", "setting": "[13]", "result": "disintegration of stainable intracellular structures"}, {"measurement": "time for which the peptide retained its completely reduced status", "setting": "[14]", "result": "at least 2 h"}]}, {"molecule": "HD-5: synthetic oxidized human α-defensin 5 (peptide, UniProt Q01523 20-94, looked up, Defensin-5) Defensin alpha 5: ESLQERADEATTQKQSGEDNQDLAISFAGNGLSALRTSGSQARATCYCRTGRCATRESLSGVCEISGRLYRLCCR", "values": [{"measurement": "reduction by the TRX system", "setting": "[12]", "result": "can also reduce"}]}]}
